Assay results: ChEMBL document CHEMBL5303300, “EUbOPEN Chemogenomics Library - Multiplex” (2023)
Where “and” joins values, the source holds several entries; their conditions need not be identical. Equal values may be shown once.

Tested on: Fibroblast
Test: Multiplex assay against human fibroblast
Format: toxicity, cell-based
Settings: number of replicates 2
Summary of the method: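 With compound added, live cells were imaged on a CQ1 microscope at 37°C and 5% CO2; staining with Hoechst33342, BioTracker Green Microtubule Cytoskeleton Dye, MitoTracker Red and Annexin V Alexa Fluor 680 had been done at seeding. The CellPathfinder machine-learning gating scheme split cells into Hoechst high-intensity objects or normal cells, normal cells into healthy, pyknosed or fragmented nuclei, and pyknosed cells into mitotic or apoptotic. The tubulin, mitochondrial-mass and membrane-permeability phenotypes are per cents of healthy-nucleus cells.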

[1] = 12 h, 1 µM, compound concentration 1 uM
[2] = 12 h, 10 µM, compound concentration 10 uM
[3] = 24 h, 1 µM, compound concentration 1 uM
[4] = 24 h, 10 µM, compound concentration 10 uM
[5] = 48 h, 1 µM, compound concentration 1 uM
[6] = 48 h, 10 µM, compound concentration 10 uM

CC(C)c1cc(-c2ccc(F)c3ccccc23)nc(N)n1
Population Apoptotic (%) [1]: 33% | Population Fragmented Nuclei (%) [1]: 14% and 15% | Population Healthy Nuclei (%) [1]: 70% and 65% | Population Hoechst High Intensity Objects (%) [1]: 1% and 0% | Population Membrane Permeable-Phenotype (%) [1]: 5% and 8% | Population Mitochondria Different-Phenotype (%) [1]: 0% and 3% | Population Mitotic Cells (%) [1]: 66% | Population Normal (%) [1]: 98% and 100% | Population Pyknosed Nuclei (%) [1]: 15% and 18% | Population Tubulin-Different-Phenotype (%) [1]: 16% and 14% | Total Cell Count [1]: 161 and 144 | Population Apoptotic (%) [2]: 38% | Population Fragmented Nuclei (%) [2]: 11% and 16% | Population Healthy Nuclei (%) [2]: 75% and 71% | Population Hoechst High Intensity Objects (%) [2]: 0% | Population Membrane Permeable-Phenotype (%) [2]: 7% | Population Mitochondria Different-Phenotype (%) [2]: 0% and 2% | Population Mitotic Cells (%) [2]: 61% | Population Normal (%) [2]: 100% | Population Pyknosed Nuclei (%) [2]: 12% | Population Tubulin-Different-Phenotype (%) [2]: 12% | Total Cell Count [2]: 140 and 174 | Population Apoptotic (%) [3]: 47% and 40% | Population Fragmented Nuclei (%) [3]: 14% and 15% | Population Healthy Nuclei (%) [3]: 71% and 67% | Population Hoechst High Intensity Objects (%) [3]: 0% | Population Membrane Permeable-Phenotype (%) [3]: 4% and 8% | Population Mitochondria Different-Phenotype (%) [3]: 0% and 1% | Population Mitotic Cells (%) [3]: 52% and 60% | Population Normal (%) [3]: 100% | Population Pyknosed Nuclei (%) [3]: 13% and 17% | Population Tubulin-Different-Phenotype (%) [3]: 17% and 12% | Total Cell Count [3]: 157 and 140 | Population Apoptotic (%) [4]: 75% and 46% | Population Fragmented Nuclei (%) [4]: 9% and 14% | Population Healthy Nuclei (%) [4]: 84% and 76% | Population Hoechst High Intensity Objects (%) [4]: 0% | Population Membrane Permeable-Phenotype (%) [4]: 5% and 1% | Population Mitochondria Different-Phenotype (%) [4]: 0% and 3% | Population Mitotic Cells (%) [4]: 25% and 53% | Population Normal (%) [4]: 99% and 100% | Population Pyknosed Nuclei (%) [4]: 5% and 8% | Population Tubulin-Different-Phenotype (%) [4]: 11% and 8% | Total Cell Count [4]: 135 and 171 | Population Apoptotic (%) [5]: 65% and 57% | Population Fragmented Nuclei (%) [5]: 16% and 13% | Population Healthy Nuclei (%) [5]: 69% and 71% | Population Hoechst High Intensity Objects (%) [5]: 0% | Population Membrane Permeable-Phenotype (%) [5]: 4% and 7% | Population Mitochondria Different-Phenotype (%) [5]: 0% | Population Mitotic Cells (%) [5]: 34% and 42% | Population Normal (%) [5]: 100% and 99% | Population Pyknosed Nuclei (%) [5]: 13% and 14% | Population Tubulin-Different-Phenotype (%) [5]: 14% and 7% | Total Cell Count [5]: 173 and 142 | Population Apoptotic (%) [6]: 100% and 54% | Population Fragmented Nuclei (%) [6]: 13% and 14% | Population Healthy Nuclei (%) [6]: 82% and 79% | Population Hoechst High Intensity Objects (%) [6]: 0% | Population Membrane Permeable-Phenotype (%) [6]: 3% and 1% | Population Mitochondria Different-Phenotype (%) [6]: 0% | Population Normal (%) [6]: 100% | Population Pyknosed Nuclei (%) [6]: 3% and 6% | Population Tubulin-Different-Phenotype (%) [6]: 7% and 5% | Total Cell Count [6]: 152 and 175

Cc1ccc2c(N)c(C(=O)NC3CCc4cc(N5CC6CCC(C5)N6)ccc4C3)sc2n1.O=CO (stereo unspecified)
Population Apoptotic (%) [1]: 50% and 54% | Population Fragmented Nuclei (%) [1]: 16% | Population Healthy Nuclei (%) [1]: 73% and 68% | Population Hoechst High Intensity Objects (%) [1]: 0% and 1% | Population Membrane Permeable-Phenotype (%) [1]: 2% | Population Mitochondria Different-Phenotype (%) [1]: 1% and 2% | Population Mitotic Cells (%) [1]: 50% and 45% | Population Normal (%) [1]: 99% and 98% | Population Pyknosed Nuclei (%) [1]: 10% and 15% | Population Tubulin-Different-Phenotype (%) [1]: 17% and 14% | Total Cell Count [1]: 232 and 283 | Population Apoptotic (%) [2]: 38% and 26% | Population Fragmented Nuclei (%) [2]: 16% and 24% | Population Healthy Nuclei (%) [2]: 53% and 55% | Population Hoechst High Intensity Objects (%) [2]: 3% and 5% | Population Membrane Permeable-Phenotype (%) [2]: 4% and 2% | Population Mitochondria Different-Phenotype (%) [2]: 3% and 1% | Population Mitotic Cells (%) [2]: 61% and 73% | Population Normal (%) [2]: 96% and 94% | Population Pyknosed Nuclei (%) [2]: 29% and 20% | Population Tubulin-Different-Phenotype (%) [2]: 23% and 22% | Total Cell Count [2]: 238 and 259 | Population Apoptotic (%) [3]: 46% and 52% | Population Fragmented Nuclei (%) [3]: 14% | Population Healthy Nuclei (%) [3]: 75% and 71% | Population Hoechst High Intensity Objects (%) [3]: 0% | Population Membrane Permeable-Phenotype (%) [3]: 2% and 1% | Population Mitochondria Different-Phenotype (%) [3]: 3% and 2% | Population Mitotic Cells (%) [3]: 53% and 47% | Population Normal (%) [3]: 100% and 99% | Population Pyknosed Nuclei (%) [3]: 10% and 14% | Population Tubulin-Different-Phenotype (%) [3]: 15% and 14% | Total Cell Count [3]: 259 and 302 | Population Apoptotic (%) [4]: 48% and 45% | Population Fragmented Nuclei (%) [4]: 18% and 23% | Population Healthy Nuclei (%) [4]: 42% and 48% | Population Hoechst High Intensity Objects (%) [4]: 7% and 6% | Population Membrane Permeable-Phenotype (%) [4]: 2% and 1% | Population Mitochondria Different-Phenotype (%) [4]: 13% and 8% | Population Mitotic Cells (%) [4]: 51% and 54% | Population Normal (%) [4]: 92% and 93% | Population Pyknosed Nuclei (%) [4]: 39% and 28% | Population Tubulin-Different-Phenotype (%) [4]: 23% and 15% | Total Cell Count [4]: 228 and 250 | Population Apoptotic (%) [5]: 56% and 60% | Population Fragmented Nuclei (%) [5]: 27% and 18% | Population Healthy Nuclei (%) [5]: 67% and 71% | Population Hoechst High Intensity Objects (%) [5]: 0% | Population Membrane Permeable-Phenotype (%) [5]: 1% | Population Mitochondria Different-Phenotype (%) [5]: 1% and 3% | Population Mitotic Cells (%) [5]: 43% and 40% | Population Normal (%) [5]: 99% | Population Pyknosed Nuclei (%) [5]: 5% and 10% | Population Tubulin-Different-Phenotype (%) [5]: 18% and 17% | Total Cell Count [5]: 294 and 298 | Population Apoptotic (%) [6]: 67% and 55% | Population Fragmented Nuclei (%) [6]: 20% and 22% | Population Healthy Nuclei (%) [6]: 29% and 36% | Population Hoechst High Intensity Objects (%) [6]: 11% and 10% | Population Membrane Permeable-Phenotype (%) [6]: 7% and 2% | Population Mitochondria Different-Phenotype (%) [6]: 21% and 16% | Population Mitotic Cells (%) [6]: 32% and 44% | Population Normal (%) [6]: 88% and 89% | Population Pyknosed Nuclei (%) [6]: 49% and 40% | Population Tubulin-Different-Phenotype (%) [6]: 25% and 15% | Total Cell Count [6]: 194 and 215
